Experimental data as given in ChEMBL document CHEMBL5724801, “EUbOPEN Chemogenomics Library - Multiplex” (2024).
Several values for one entry are separate records, joined by “and”; a condition that tells them apart may be missing. Equal values may be shown once.

Test system: Fibroblast
Experiment: Multiplex assay against human fibroblast
Assay type: toxicity, cell-based
Outline: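 Hoechst33342, BioTracker Green Microtubule Cytoskeleton Dye, MitoTracker Red and Annexin V Alexa Fluor 680 were added to live cells at seeding, and imaging on a CQ1 microscope at 37°C and 5% CO2 followed compound addition. Gating by CellPathfinder machine learning separated cells into Hoechst high-intensity objects or normal cells, then normal cells into healthy, pyknosed or fragmented nuclei, then pyknosed cells into mitotic or apoptotic. Per cents of healthy-nucleus cells are reported for the tubulin, mitochondrial-mass and membrane-permeability phenotypes.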

[1] = 12 h, 1 µM, compound concentration 1 uM
[2] = 12 h, 10 µM, compound concentration 10 uM
[3] = 24 h, 1 µM, compound concentration 1 uM
[4] = 24 h, 10 µM, compound concentration 10 uM
[5] = 48 h, 1 µM, compound concentration 1 uM
[6] = 48 h, 10 µM, compound concentration 10 uM

Compound: Cc1nn(C)c2nc(NNC(=O)Nc3cc(Cl)nc(Cl)c3)cc(C(C)C)c12
- Population Apoptotic (%) [1]: 62% and 37%
- Population Fragmented Nuclei (%) [1]: 15% and 31%
- Population Healthy Nuclei (%) [1]: 68% and 53%
- Population Hoechst High Intensity Objects (%) [1]: 3% and 2%
- Population Membrane Permeable-Phenotype (%) [1]: 0%
- Population Mitochondria Different-Phenotype (%) [1]: 4% and 7%
- Population Mitotic Cells (%) [1]: 37% and 62%
- Population Normal (%) [1]: 96% and 97%
- Population Pyknosed Nuclei (%) [1]: 15%
- Population Tubulin-Different-Phenotype (%) [1]: 27% and 46%
- Total Cell Count [1]: 178 and 179
- Population Apoptotic (%) [2]: 53% and 21%
- Population Fragmented Nuclei (%) [2]: 12% and 33%
- Population Healthy Nuclei (%) [2]: 63% and 56%
- Population Hoechst High Intensity Objects (%) [2]: 3% and 7%
- Population Membrane Permeable-Phenotype (%) [2]: 2% and 5%
- Population Mitochondria Different-Phenotype (%) [2]: 15% and 6%
- Population Mitotic Cells (%) [2]: 46% and 78%
- Population Normal (%) [2]: 96% and 92%
- Population Pyknosed Nuclei (%) [2]: 23% and 10%
- Population Tubulin-Different-Phenotype (%) [2]: 89%
- Total Cell Count [2]: 139 and 140
- Population Apoptotic (%) [3]: 59% and 62%
- Population Fragmented Nuclei (%) [3]: 18% and 21%
- Population Healthy Nuclei (%) [3]: 68%
- Population Hoechst High Intensity Objects (%) [3]: 1% and 2%
- Population Membrane Permeable-Phenotype (%) [3]: 1% and 2%
- Population Mitochondria Different-Phenotype (%) [3]: 3% and 6%
- Population Mitotic Cells (%) [3]: 40% and 37%
- Population Normal (%) [3]: 98% and 97%
- Population Pyknosed Nuclei (%) [3]: 12% and 9%
- Population Tubulin-Different-Phenotype (%) [3]: 29% and 50%
- Total Cell Count [3]: 176 and 174
- Population Apoptotic (%) [4]: 52% and 25%
- Population Fragmented Nuclei (%) [4]: 12% and 28%
- Population Healthy Nuclei (%) [4]: 69% and 61%
- Population Hoechst High Intensity Objects (%) [4]: 4% and 8%
- Population Membrane Permeable-Phenotype (%) [4]: 1% and 0%
- Population Mitotic Cells (%) [4]: 47% and 75%
- Population Normal (%) [4]: 95% and 91%
- Population Pyknosed Nuclei (%) [4]: 18% and 9%
- Population Tubulin-Different-Phenotype (%) [4]: 95% and 89%
- Total Cell Count [4]: 130 and 132
- Population Apoptotic (%) [5]: 71% and 57%
- Population Fragmented Nuclei (%) [5]: 18% and 34%
- Population Healthy Nuclei (%) [5]: 73% and 62%
- Population Hoechst High Intensity Objects (%) [5]: 1% and 2%
- Population Membrane Permeable-Phenotype (%) [5]: 1% and 2%
- Population Mitochondria Different-Phenotype (%) [5]: 2%
- Population Mitotic Cells (%) [5]: 28% and 42%
- Population Normal (%) [5]: 98% and 97%
- Population Pyknosed Nuclei (%) [5]: 7% and 3%
- Population Tubulin-Different-Phenotype (%) [5]: 30% and 36%
- Total Cell Count [5]: 188 and 184
- Population Apoptotic (%) [6]: 93% and 62%
- Population Fragmented Nuclei (%) [6]: 16% and 38%
- Population Healthy Nuclei (%) [6]: 70% and 56%
- Population Hoechst High Intensity Objects (%) [6]: 8% and 3%
- Population Membrane Permeable-Phenotype (%) [6]: 2%
- Population Normal (%) [6]: 91% and 96%
- Population Pyknosed Nuclei (%) [6]: 13% and 5%
- Population Tubulin-Different-Phenotype (%) [6]: 96% and 85%
- Total Cell Count [6]: 129 and 155

Compound: CCOc1c2c(c(OCC)c3ncccc13)CN(c1ccc(CS(=O)(=O)NC(=O)Cc3ccccc3OC)cc1C)C2=O
- Population Apoptotic (%) [1]: 44% and 38%
- Population Fragmented Nuclei (%) [1]: 15% and 37%
- Population Healthy Nuclei (%) [1]: 68% and 42%
- Population Hoechst High Intensity Objects (%) [1]: 0% and 4%
- Population Membrane Permeable-Phenotype (%) [1]: 1% and 8%
- Population Mitochondria Different-Phenotype (%) [1]: 3% and 2%
- Population Mitotic Cells (%) [1]: 55% and 61%
- Population Normal (%) [1]: 99% and 95%
- Population Pyknosed Nuclei (%) [1]: 15% and 19%
- Population Tubulin-Different-Phenotype (%) [1]: 23% and 62%
- Total Cell Count [1]: 120 and 111
- Population Apoptotic (%) [2]: 35% and 21%
- Population Fragmented Nuclei (%) [2]: 15% and 19%
- Population Healthy Nuclei (%) [2]: 63% and 50%
- Population Hoechst High Intensity Objects (%) [2]: 1% and 3%
- Population Membrane Permeable-Phenotype (%) [2]: 1% and 7%
- Population Mitochondria Different-Phenotype (%) [2]: 6% and 8%
- Population Mitotic Cells (%) [2]: 64% and 78%
- Population Normal (%) [2]: 98% and 96%
- Population Pyknosed Nuclei (%) [2]: 21% and 29%
- Population Tubulin-Different-Phenotype (%) [2]: 27% and 54%
- Total Cell Count [2]: 161 and 146
- Population Apoptotic (%) [3]: 56% and 46%
- Population Fragmented Nuclei (%) [3]: 13% and 37%
- Population Healthy Nuclei (%) [3]: 67% and 32%
- Population Hoechst High Intensity Objects (%) [3]: 3% and 2%
- Population Mitochondria Different-Phenotype (%) [3]: 3%
- Population Mitotic Cells (%) [3]: 43% and 53%
- Population Normal (%) [3]: 96% and 97%
- Population Pyknosed Nuclei (%) [3]: 18% and 29%
- Population Tubulin-Different-Phenotype (%) [3]: 23% and 69%
- Total Cell Count [3]: 127 and 104
- Population Apoptotic (%) [4]: 42%
- Population Fragmented Nuclei (%) [4]: 17% and 25%
- Population Healthy Nuclei (%) [4]: 66% and 49%
- Population Hoechst High Intensity Objects (%) [4]: 3% and 4%
- Population Membrane Permeable-Phenotype (%) [4]: 1% and 5%
- Population Mitochondria Different-Phenotype (%) [4]: 2%
- Population Mitotic Cells (%) [4]: 57%
- Population Normal (%) [4]: 96% and 95%
- Population Pyknosed Nuclei (%) [4]: 15% and 25%
- Population Tubulin-Different-Phenotype (%) [4]: 19% and 50%
- Total Cell Count [4]: 171 and 142
- Population Apoptotic (%) [5]: 57% and 66%
- Population Fragmented Nuclei (%) [5]: 18% and 47%
- Population Healthy Nuclei (%) [5]: 66% and 40%
- Population Hoechst High Intensity Objects (%) [5]: 3% and 5%
- Population Membrane Permeable-Phenotype (%) [5]: 1% and 5%
- Population Mitochondria Different-Phenotype (%) [5]: 3% and 7%
- Population Mitotic Cells (%) [5]: 42% and 33%
- Population Normal (%) [5]: 96% and 94%
- Population Pyknosed Nuclei (%) [5]: 15% and 12%
- Population Tubulin-Different-Phenotype (%) [5]: 26% and 72%
- Total Cell Count [5]: 128 and 105
- Population Apoptotic (%) [6]: 71% and 29%
- Population Fragmented Nuclei (%) [6]: 16% and 34%
- Population Healthy Nuclei (%) [6]: 63% and 45%
- Population Hoechst High Intensity Objects (%) [6]: 7% and 9%
- Population Membrane Permeable-Phenotype (%) [6]: 1% and 7%
- Population Mitochondria Different-Phenotype (%) [6]: 2% and 5%
- Population Mitotic Cells (%) [6]: 28% and 70%
- Population Normal (%) [6]: 92% and 90%
- Population Pyknosed Nuclei (%) [6]: 20%
- Population Tubulin-Different-Phenotype (%) [6]: 20% and 51%
- Total Cell Count [6]: 171 and 131

Compound: CCCCCC(O)/C=C/[C@H]1C(=O)CC(O)C1C/C=C\CCCC(=O)O (some centres not stated)
- Population Apoptotic (%) [1]: 52% and 50%
- Population Fragmented Nuclei (%) [1]: 24% and 40%
- Population Healthy Nuclei (%) [1]: 65% and 41%
- Population Hoechst High Intensity Objects (%) [1]: 1% and 2%
- Population Membrane Permeable-Phenotype (%) [1]: 0% and 7%
- Population Mitotic Cells (%) [1]: 47% and 50%
- Population Normal (%) [1]: 98% and 97%
- Population Pyknosed Nuclei (%) [1]: 10% and 18%
- Population Tubulin-Different-Phenotype (%) [1]: 19% and 52%
- Total Cell Count [1]: 172 and 169
- Population Apoptotic (%) [2]: 42% and 34%
- Population Fragmented Nuclei (%) [2]: 16% and 20%
- Population Healthy Nuclei (%) [2]: 69% and 56%
- Population Hoechst High Intensity Objects (%) [2]: 0% and 2%
- Population Membrane Permeable-Phenotype (%) [2]: 0% and 3%
- Population Mitochondria Different-Phenotype (%) [2]: 1% and 7%
- Population Mitotic Cells (%) [2]: 57% and 65%
- Population Normal (%) [2]: 99% and 97%
- Population Pyknosed Nuclei (%) [2]: 13% and 23%
- Population Tubulin-Different-Phenotype (%) [2]: 16% and 41%
- Total Cell Count [2]: 139 and 101
- Population Apoptotic (%) [3]: 35% and 50%
- Population Fragmented Nuclei (%) [3]: 20% and 41%
- Population Healthy Nuclei (%) [3]: 70% and 50%
- Population Hoechst High Intensity Objects (%) [3]: 0% and 1%
- Population Membrane Permeable-Phenotype (%) [3]: 0% and 4%
- Population Mitochondria Different-Phenotype (%) [3]: 2% and 10%
- Population Mitotic Cells (%) [3]: 64% and 50%
- Population Normal (%) [3]: 99% and 98%
- Population Pyknosed Nuclei (%) [3]: 8%
- Population Tubulin-Different-Phenotype (%) [3]: 21% and 47%
- Total Cell Count [3]: 169 and 184
- Population Apoptotic (%) [4]: 61% and 33%
- Population Fragmented Nuclei (%) [4]: 17% and 18%
- Population Healthy Nuclei (%) [4]: 72% and 59%
- Population Hoechst High Intensity Objects (%) [4]: 2% and 4%
- Population Membrane Permeable-Phenotype (%) [4]: 1% and 3%
- Population Mitochondria Different-Phenotype (%) [4]: 3% and 1%
- Population Mitotic Cells (%) [4]: 38% and 66%
- Population Normal (%) [4]: 97% and 95%
- Population Pyknosed Nuclei (%) [4]: 9% and 21%
- Population Tubulin-Different-Phenotype (%) [4]: 21% and 29%
- Total Cell Count [4]: 138 and 101
- Population Apoptotic (%) [5]: 50% and 30%
- Population Fragmented Nuclei (%) [5]: 27% and 47%
- Population Healthy Nuclei (%) [5]: 66% and 46%
- Population Hoechst High Intensity Objects (%) [5]: 3% and 2%
- Population Membrane Permeable-Phenotype (%) [5]: 0% and 3%
- Population Mitochondria Different-Phenotype (%) [5]: 2% and 7%
- Population Mitotic Cells (%) [5]: 50% and 70%
- Population Normal (%) [5]: 96% and 97%
- Population Pyknosed Nuclei (%) [5]: 5%
- Population Tubulin-Different-Phenotype (%) [5]: 19% and 42%
- Total Cell Count [5]: 175 and 186
- Population Apoptotic (%) [6]: 63% and 33%
- Population Fragmented Nuclei (%) [6]: 17% and 30%
- Population Healthy Nuclei (%) [6]: 74% and 61%
- Population Hoechst High Intensity Objects (%) [6]: 4% and 0%
- Population Membrane Permeable-Phenotype (%) [6]: 0% and 6%
- Population Mitochondria Different-Phenotype (%) [6]: 0% and 3%
- Population Mitotic Cells (%) [6]: 36% and 66%
- Population Normal (%) [6]: 95% and 99%
- Population Pyknosed Nuclei (%) [6]: 8%
- Total Cell Count [6]: 141 and 104
